Source: ChEMBL document CHEMBL1134286, “Novel erythromycin derivatives with aryl groups tethered to the C-6 position are potent protein synthesis inhibitors and active against multidrug-resistant respiratory pathogens” (J Med Chem, 2001)
Values after ≈ are worked out from the molar mass of the structure shown.

Tests used:
Staphylococcus aureus [1] = test: Minimum inhibitory concentration against Staphylococcus aureus ATCC 6538PEry-S; type: functional; conditions: ATCC 6538P
In short: (§1)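 MICs were determined by agar dilution following National Committee for Clinical Laboratory Standards recommendations. Values are in µg/mL.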

[2] = Minimum inhibitory concentration against Streptococcus pyogenes EES 61 Ery-S; type: functional; in short: as §1
Mus musculus [3] = species on record: Mus musculus; test: Mouse protection tests for effective dose against Staphylococcus aureus 10649 ((erythromycin susceptible strain)) infected mice; type: functional
[4] = Minimum inhibitory concentration against Haemophilus influenzae DILL Amp-R; type: functional; in short: as §1
Staphylococcus aureus [5] = test: Minimum inhibitory concentration against Staphylococcus aureus A 5278 MLSB-c; type: functional; in short: as §1
Streptococcus pneumoniae [6] = test: Minimum inhibitory concentration against Streptococcus pneumoniae 5649 efflux; type: functional; in short: as §1
Mus musculus [7] = species on record: Mus musculus; test: Mouse protection tests for effective dose against Streptococcus pneumoniae 6303 ((erythromycin susceptible strain)) infected mice; type: functional
[8] = Minimum inhibitory concentration against Streptococcus pyogenes PIU2548 efflux; type: functional; in short: as §1
Staphylococcus aureus [9] = test: Minimum inhibitory concentration against Staphylococcus aureus 10649 (erythromycin susceptible strain); type: functional; in short: as §1
[10] = Minimum inhibitory concentration against Streptococcus pneumoniae 5737 MLSB; type: functional; in short: as §1
[11] = Minimum inhibitory concentration against Streptococcus pyogenes 930MLSB; type: functional; in short: as §1
Streptococcus pneumoniae [12] = test: Minimum inhibitory concentration against Streptococcus pneumoniae 6303 (erythromycin susceptible strain); type: functional; in short: as §1
Streptococcus pneumoniae [13] = test: Minimum inhibitory concentration against Streptococcus pneumoniae ATCC 6303 Ery-S; type: functional; in short: as §1
Staphylococcus aureus [14] = test: Minimum inhibitory concentration against Staphylococcus aureus A 5177 MLSB-i; type: functional; in short: as §1
Streptococcus pneumoniae [15] = test: Cell free inhibiting activity against erythromycin-susceptible strain Streptococcus pneumoniae 5635 (Wild type ribosomes for transcription/translation assay); type: functional
In short: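 Cell-free coupled transcription/translation assay using bacterial ribosome S-30 extracts. Wild-type ribosomes were isolated from the erythromycin-susceptible strain S. pneumoniae 5635. Inhibition is reported as IC50 (µM).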

Streptococcus pneumoniae [16] = test: Cell free inhibiting activity against MLSB-resistant strain Streptococcus pneumoniae 1813 (methylated ribosomes for transcription/translation assay)

SMILES | MIC (Staphylococcus aureus [1]) [µg/mL] | MIC [2] [µg/mL] | ED50 (Mus musculus [3]) [mg/kg] | MIC [4] [µg/mL] | MIC (Staphylococcus aureus [5]) [µg/mL] | MIC (Streptococcus pneumoniae [6]) [µg/mL] | ED50 (Mus musculus [7]) [mg/kg] | MIC [8] [µg/mL] | MIC (Staphylococcus aureus [9]) [µg/mL] | MIC [10] [µg/mL] | MIC [11] [µg/mL] | MIC (Streptococcus pneumoniae [12]) [µg/mL] | MIC (Streptococcus pneumoniae [13]) [µg/mL] | MIC (Staphylococcus aureus [14]) [µg/mL] | IC50 (Streptococcus pneumoniae [15]) [nM] | IC50 (Streptococcus pneumoniae [16]) [nM]
CC[C@H]1OC(=O)[C@H](C)C(=O)[C@H](C)[C@@H](O[C@@H]2O[C@H](C)C[C@H](N(C)C)[C@H]2O)[C@](C)(OC/C=C/c2cnc3ccccc3c2)C[C@@H](C)C2=NCCN3C(=O)O[C@@]1(C)[C@H]3[C@H]2C | 0.05 (≈ 0.0632 µM) | 0.06 (≈ 0.0759 µM) | 60.4 | 4 (≈ 5.06 µM) | > 100 | 1 (≈ 1.26 µM) | 23.5 | 2 (≈ 2.53 µM) | 0.05 (≈ 0.0632 µM) | 128 (≈ 162 µM) | 16 (≈ 20.2 µM) | 0.06 (≈ 0.0759 µM) | 0.06 (≈ 0.0759 µM) | 0.05 (≈ 0.0632 µM) |  | 
C=CCO[C@]1(C)C[C@@H](C)C(=O)[C@H](C)[C@H]2NC(=O)O[C@]2(C)[C@@H](CC)OC(=O)[C@H](C)C(=O)[C@H](C)[C@H]1O[C@@H]1O[C@H](C)C[C@H](N(C)C)[C@H]1O | 0.78 (≈ 1.22 µM) | 0.25 (≈ 0.391 µM) |  | 64 (≈ 100 µM) | > 100 | 0.25 (≈ 0.391 µM) |  | 1 (≈ 1.57 µM) |  | > 64 | > 64 |  | 0.5 (≈ 0.783 µM) | 1.56 (≈ 2.44 µM) | 350 | > 500000
CC[C@H]1OC(=O)[C@H](C)C(=O)[C@H](C)[C@@H](O[C@@H]2O[C@H](C)C[C@H](N(C)C)[C@H]2O)[C@](C)(OC/C=C/c2cnc3ccncc3c2)C[C@@H](C)C(=O)[C@H](C)[C@H]2NC(=O)O[C@@]21C | 0.05 (≈ 0.0652 µM) | 0.015 (≈ 0.0196 µM) | 12.5 | 2 (≈ 2.61 µM) | > 100 | 0.5 (≈ 0.652 µM) | > 50 | 0.5 (≈ 0.652 µM) | 0.05 (≈ 0.0652 µM) | 0.25 (≈ 0.326 µM) | 4 (≈ 5.22 µM) | 0.008 (≈ 0.0104 µM) | 0.008 (≈ 0.0104 µM) | 0.05 (≈ 0.0652 µM) |  | 
CC[C@H]1OC(=O)[C@H](C)C(=O)[C@H](C)[C@@H](O[C@@H]2O[C@H](C)C[C@H](N(C)C)[C@H]2O)[C@](C)(OC/C=C/c2cnc3ccsc3c2)C[C@@H](C)C(=O)[C@H](C)[C@H]2NC(=O)O[C@@]21C | 0.05 (≈ 0.0648 µM) | 0.008 (≈ 0.0104 µM) | > 50 | 2 (≈ 2.59 µM) | > 100 | 0.25 (≈ 0.324 µM) |  | 0.25 (≈ 0.324 µM) | 0.05 (≈ 0.0648 µM) | 0.5 (≈ 0.648 µM) | 1 (≈ 1.3 µM) | 0.004 (≈ 0.00518 µM) | 0.004 (≈ 0.00518 µM) | 0.05 (≈ 0.0648 µM) | 70 | 150000
CC[C@H]1OC(=O)[C@H](C)C(=O)[C@H](C)[C@@H](O[C@@H]2O[C@H](C)C[C@H](N(C)C)[C@H]2O)[C@](C)(OCCCc2cnc3ccccc3c2)C[C@@H](C)C(=O)[C@H](C)[C@H]2NC(=O)O[C@@]21C | 0.1 (≈ 0.13 µM) | 0.004 (≈ 0.00521 µM) | 27.1 | 2 (≈ 2.6 µM) | > 100 | 0.25 (≈ 0.326 µM) | 33 | 0.25 (≈ 0.326 µM) | 0.1 (≈ 0.13 µM) | 8 (≈ 10.4 µM) | 4 (≈ 5.21 µM) | 0.015 (≈ 0.0195 µM) | 0.015 (≈ 0.0195 µM) | 0.1 (≈ 0.13 µM) |  | 
CC[C@H]1OC(=O)[C@H](C)C(=O)[C@H](C)[C@@H](O[C@@H]2O[C@H](C)C[C@H](N(C)C)[C@H]2O)[C@](C)(OC/C=C/c2ccc3ncncc3c2)C[C@@H](C)C(=O)[C@H](C)[C@H]2NC(=O)O[C@@]21C | 0.2 (≈ 0.261 µM) | 0.03 (≈ 0.0391 µM) | 9.2 | 4 (≈ 5.22 µM) | > 100 | 0.25 (≈ 0.326 µM) | 40.3 | 0.5 (≈ 0.652 µM) | 0.2 (≈ 0.261 µM) | 0.5 (≈ 0.652 µM) | 2 (≈ 2.61 µM) | 0.03 (≈ 0.0391 µM) | 0.03 (≈ 0.0391 µM) | 0.2 (≈ 0.261 µM) |  | 
CC[C@H]1OC(=O)[C@H](C)C(=O)[C@H](C)[C@@H](O[C@@H]2O[C@H](C)C[C@H](N(C)C)[C@H]2O)[C@](C)(OC/C=C/c2cnc3ccccc3c2)C[C@@H](C)C(=O)[C@H](C)[C@@H](O)[C@]1(C)O | 0.2 (≈ 0.27 µM) | 0.2 (≈ 0.27 µM) | 27.2 | 16 (≈ 21.6 µM) | > 100 | 0.25 (≈ 0.337 µM) | > 40 | 0.1 (≈ 0.135 µM) | 0.2 (≈ 0.27 µM) | 16 (≈ 21.6 µM) | 100 (≈ 135 µM) | 0.03 (≈ 0.0405 µM) | 0.03 (≈ 0.0405 µM) | 0.2 (≈ 0.27 µM) |  | 
CC[C@H]1OC(=O)[C@H](C)C(=O)[C@H](C)[C@@H](O[C@@H]2O[C@H](C)C[C@H](N(C)C)[C@H]2O)[C@](C)(OC/C=C/c2ccccc2)C[C@@H](C)C(=O)[C@H](C)[C@H]2NC(=O)O[C@@]21C | 0.1 (≈ 0.14 µM) | 0.03 (≈ 0.042 µM) | 30.2 | 4 (≈ 5.6 µM) | > 100 | 0.25 (≈ 0.35 µM) | > 40 | 0.25 (≈ 0.35 µM) | 0.1 (≈ 0.14 µM) | 64 (≈ 89.5 µM) | 64 (≈ 89.5 µM) | 0.03 (≈ 0.042 µM) | 0.03 (≈ 0.042 µM) | 0.1 (≈ 0.14 µM) |  | 
CC[C@H]1OC(=O)[C@H](C)C(=O)[C@H](C)[C@@H](O[C@@H]2O[C@H](C)C[C@H](N(C)C)[C@H]2O)[C@](C)(OC/C=C/c2cncc3ccccc23)C[C@@H](C)C(=O)[C@H](C)[C@H]2NC(=O)O[C@@]21C | 0.1 (≈ 0.131 µM) | 0.004 (≈ 0.00522 µM) |  | 2 (≈ 2.61 µM) | > 100 | 0.25 (≈ 0.326 µM) |  | 0.125 (≈ 0.163 µM) |  | 64 (≈ 83.6 µM) | 8 (≈ 10.4 µM) |  | 0.004 (≈ 0.00522 µM) | 0.1 (≈ 0.131 µM) |  | 
CC[C@H]1OC(=O)[C@H](C)C(=O)[C@H](C)[C@@H](O[C@@H]2O[C@H](C)C[C@H](N(C)C)[C@H]2O)[C@](C)(OC/C=C/c2cccc3cccnc23)C[C@@H](C)C(=O)[C@H](C)[C@H]2NC(=O)O[C@@]21C | 0.2 (≈ 0.261 µM) | 0.03 (≈ 0.0392 µM) |  | 8 (≈ 10.4 µM) | > 100 | 0.5 (≈ 0.653 µM) |  | 0.5 (≈ 0.653 µM) |  | > 32 | > 32 |  | 0.03 (≈ 0.0392 µM) | 0.1 (≈ 0.131 µM) |  | 
CC[C@H]1OC(=O)[C@H](C)C(=O)[C@H](C)[C@@H](O[C@@H]2O[C@H](C)C[C@H](N(C)C)[C@H]2O)[C@](C)(OC)C[C@@H](C)C(=O)[C@H](C)[C@H]2N(CCCCn3cnc(-c4cccnc4)c3)C(=O)O[C@]12C [TELITHROMYCIN] |  |  | 12.5 |  |  |  | 34.1 |  | 0.1 (≈ 0.123 µM) |  |  | 0.004 (≈ 0.00493 µM) |  |  |  | 
CC[C@H]1OC(=O)[C@H](C)C(=O)[C@H](C)[C@@H](O[C@@H]2O[C@H](C)C[C@H](N(C)C)[C@H]2O)[C@](C)(OC/C=C/c2cnc3ccccc3c2)C[C@@H](C)C(=O)[C@H](C)[C@H]2N(CCN(C)C)C(=O)O[C@]12C | 0.39 (≈ 0.466 µM) | 0.03 (≈ 0.0358 µM) |  | 8 (≈ 9.56 µM) | > 100 | 2 (≈ 2.39 µM) |  | 2 (≈ 2.39 µM) |  | 4 (≈ 4.78 µM) | 32 (≈ 38.2 µM) |  | 0.125 (≈ 0.149 µM) | 0.2 (≈ 0.239 µM) |  | 
CC[C@H]1OC(=O)[C@H](C)C(=O)[C@H](C)[C@@H](O[C@@H]2O[C@H](C)C[C@H](N(C)C)[C@H]2O)[C@](C)(OC/C=C/c2cccc3ccccc23)C[C@@H](C)C(=O)[C@H](C)[C@H]2NC(=O)O[C@@]21C | 0.1 (≈ 0.131 µM) | 0.015 (≈ 0.0196 µM) |  | 4 (≈ 5.23 µM) | 50 (≈ 65.4 µM) | 0.25 (≈ 0.327 µM) |  | 0.25 (≈ 0.327 µM) |  | 8 (≈ 10.5 µM) | 16 (≈ 20.9 µM) |  | 0.015 (≈ 0.0196 µM) | 0.1 (≈ 0.131 µM) |  | 
